According to article PMC6800637 (Cell chemical biology, 2019):
Like-named read-outs stand apart in the source and are kept apart here.

Columns and labels:
NRF2 [1] = test: ARE-luciferase NRF2 activation assay; assay type: cell-based; conditions: for Max. induction (fold): ARE-luciferase relative to vehicle control, MDA-MB-231
KEAP1-C151S = test: Dual luciferase reporter assay and immunoblot, KEAP1-C151S re-expressed; assay type: cell-based; conditions: for firefly luciferase induction in the presence of KEAP1-C151S: KEAP1-/- MDA-MB-231 + KEAP1-C151S, 5 at EC50, As 1 µM, 16 hours; for KEAP1-Cys151 dependence of NRF2 activation: KEAP1-WT versus KEAP1-C151S, dual luciferase and immunoblot
NRF2 [2] = test: NRF2 protein half-life; assay type: cell-based
NRF2 [3] = test: Real-time qRT-PCR of NRF2 and downstream genes; assay type: cell-based; conditions: MDA-MB-231, 16 hours
Summary of the method: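 MDA-MB-231 cells (6×10^5 per 35 mm dish) were treated 24 h after seeding with test compound for 16 h. Total RNA was TRIzol-extracted, and 1 µg was reverse-transcribed with M-MLV RT. SYBR Green qPCR: 95 °C 4 min, then 45 cycles of 95 °C 10 s and 60 °C 30 s. Values are normalised to GAPDH with untreated set to 1. Three runs in duplicate, mean ± SD, Student t-test.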

KEAP1-WT = test: Dual luciferase reporter assay and immunoblot, KEAP1-WT re-expressed; assay type: cell-based; conditions: KEAP1-/- MDA-MB-231 + KEAP1-WT, at EC50, 16 hours
Summary of the method: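 KEAP1−/− MDA-MB-231 cells (CRISPR-Cas9) were co-transfected with a KEAP1-WT expression vector plus NQO1-ARE firefly and TK-Renilla luciferase reporters. After 24 h, cells were treated with test compound for 16 h; controls were SFN (2 µM) and NaAsO2 (1 µM). Firefly activity is reported relative to Renilla (dual-luciferase), with an NRF2/KEAP1 immunoblot normalised to GAPDH. Mean ± SD of three independent experiments.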

NRF2 [4] = test: NRF2 ubiquitination assay; assay type: cell-based; conditions: MDA-MB-231 transfected with NRF2 and HA-Ubiquitin, 3 2.33 µM, 5 71.5 µM, 4 hours
KEAP1 = test: NRF2 immunoblot in KEAP1-WT and KEAP1-/- cells; assay type: cell-based; conditions: for level of NRF2 in KEAP1-/- cells: KEAP1-/- MDA-MB-231, four hours; for level of NRF2 in WT cells: KEAP1-WT MDA-MB-231, four hours
NRF2 [5] = test: Immunoblot of NRF2 and downstream genes; assay type: cell-based; conditions: for protein level of NRF2 and downstream target genes AKR1C1, NQO-1, HO-1, GCLM: MDA-MB-231, indicated doses, 16 hours
Summary of the method: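 MDA-MB-231 cells were seeded at 6×10^5 per 35 mm dish and treated 24 h later with test compound. Treatment was either a dose series for 16 h, or 2.33 or 71.5 µM (per compound) for a time course up to 48 h. Lysates were made in Laemmli buffer, boiled 5 min and run on SDS-PAGE, then immunoblotted for NRF2, AKR1C1, NQO1, HO-1 and GCLM. Done in triplicate.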

[6] = induction of ARE-luciferase, MDA-MB-231, 16 hours
[7] = MDA-MB-231 ARE-luciferase cell line, 48 h, MTT
[8] = MDA-MB-231, 71.5 µM, cycloheximide

Compound | LD50 [48 h] (MDA-MB-231 cells) | Max. induction (fold) (NRF2 [1]) | EC50 (NRF2 [1]; [6]) | LD50 [48 h] (MDA-MB-231 cells; [7]) | EC50 (NRF2 [1]; Homo sapiens, MDA-MB-231, 16 h) | other results
16,17-epoxymethylgeopyxin A [Compound 15] | 115.11 ± 3.57 µM | 3.5 fold | 26.8 ± 4.08 µM | – | – | –
1-O-Acetyl-15α-hydroxy-15-deoxy-methylgeopyxin A [Compound 14] | 123.63 ± 3.89 µM | 4.2 fold | 54.5 ± 5.1 µM | – | – | –
O=[As][O-].[Na+] [NaAsO2, Sodium (meta)arsenite, reference compound] | – | – | – | – | – | firefly luciferase induction in the presence of KEAP1-C151S (KEAP1-C151S): induction
C=C1C(=O)[C@]23C[C@H]1CC[C@H]2[C@]1(C)[C@@H](O)CC[C@@](C)(C(=O)OC)[C@H]1C[C@@H]3O [Compound 6, methylgeopyxin A] | – | 2.2 fold | – | 8.69 ± 0.93 µM | 2.32 ± 0.17 µM | –
C[C@]12[C@@H]3CC[C@@H]4C[C@]3(C(=O)[C@@H]4CO)[C@@H](O)C[C@@H]1[C@](C)(C(=O)O)CC[C@@H]2O [Compound 5, geopyxin F] | >128 µM | 3.0 fold | 71.5 ± 5.8 µM | – | – | cellular toxicity (MDA-MB-231 cells): no cellular toxicity; half-life of NRF2 (NRF2 [2]): increased the half-life; increase of half-life of NRF2 relative to compound 3 (NRF2 [2]; [8]): more than 2 times; increase of half-life of NRF2 relative to untreated cells (NRF2 [2]; [8]): more than 3 times; mRNA level of NRF2 (NRF2 [3]): remained unchanged; mRNA levels of the downstream genes (NRF2 [3]): increased in a dose dependent manner; firefly luciferase induction in the presence of KEAP1-WT (KEAP1-WT): induced; ubiquitylation of NRF2 (NRF2 [4]): largely fails to be ubiquitylated; level of NRF2 in KEAP1-/- cells (KEAP1): failed to further activate; level of NRF2 in WT cells (KEAP1): dose-dependent activation; firefly luciferase induction in the presence of KEAP1-C151S (KEAP1-C151S): induction; KEAP1-Cys151 dependence of NRF2 activation (KEAP1-C151S): independent of KEAP1-Cys151; time course of NRF2 protein level (NRF2 [5]; MDA-MB-231, 71.5 µM 5): continues to steadily rise all the way up to 48 hours; protein level of NRF2 and downstream target genes AKR1C1, NQO-1, HO-1, GCLM (NRF2 [5]): dose dependent increases
C=C1C(=O)[C@]23C[C@H]1CC[C@H]2[C@]1(C)C(=O)CC[C@@](C)(C(=O)O)[C@H]1C[C@@H]3O [Compound 3, geopyxin C] | – | 2.1 fold | 2.33 ± 0.35 µM | 51.29 ± 1.23 µM | – | half-life of NRF2 (NRF2 [2]; MDA-MB-231, at EC50, cycloheximide, in words): increased the half-life; mRNA level of NRF2 (NRF2 [3]): remained unchanged; mRNA levels of the downstream genes (NRF2 [3]): increased in a dose dependent manner; firefly luciferase induction in the presence of KEAP1-WT (KEAP1-WT): induced; ubiquitylation of NRF2 (NRF2 [4]): largely fails to be ubiquitylated; level of NRF2 in KEAP1-/- cells (KEAP1): failed to further activate; level of NRF2 in WT cells (KEAP1): dose-dependent activation; KEAP1-Cys151 dependence of NRF2 activation (KEAP1-C151S): Cys151 dependent; time of peak NRF2 protein level (NRF2 [5]; MDA-MB-231, 2.33 µM 3): 4 h; protein level of NRF2 and downstream target genes AKR1C1, NQO-1, HO-1, GCLM (NRF2 [5]): dose dependent increases
C[S+]([O-])CCCCN=C=S (centres unmarked) [SFN, sulforaphane, reference compound] | – | 1.9 fold | – | – | 0.97 ± 0.18 µM | LD50 [48 h] (MDA-MB-231 cells; human, 48 h): 46.2 µM; ubiquitylation of NRF2 (NRF2 [4]): largely fails to be ubiquitylated
16,17-dihydrogeopyxin A [Compound 16] | >128 µM | 1.6 fold | 70.4 ± 5.12 µM | – | – | –
C=C1C(=O)[C@]23C[C@H]1CC[C@H]2[C@]1(C)[C@@H](O)CC[C@@](C)(C(=O)O)[C@H]1C[C@@H]3O [Compound 1, geopyxin A] | – | 2.1 fold | – | 60.36 ± 1.18 µM | 4.44 ± 0.41 µM | –
15α-Hydroxy-15-deoxy-methylgeopyxin A [Compound 13] | >128 µM | 1.9 fold | 73.1 ± 0.87 µM | – | – | –
CC(C)(C)c1cc(O)ccc1O [tBHQ, tert-butylhydroquinone, reference compound] | – | 2.2 fold | – | 85.1 µM | 2.43 ± 0.34 µM | –
